Results as given in ChEMBL document CHEMBL1833814 (Bioorg Med Chem Lett, 2011).

Target: Fatty acid synthase (Homo sapiens, UniProt P49327)
Assay: Inhibition of human FAS assessed as synthesis of long chain fatty acids from malonyl CoA after 60 mins by fluorescence assay
Procedure, shortened: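 FAS enzyme prepared from HeLa cells, in enzyme buffer (20 mM K phosphate, 1 mM EDTA, 1 mM DTT, 5% glycerol, pH 7.4). It was preincubated 60 min at 37 °C with compound (0.1% DMSO), 326 µM NADPH and 60 µM acetyl CoA in 100 mM K phosphate, 1 mM EDTA, 1 mM DTT, pH 7.0. The reaction was started with 200 µM malonyl CoA. NADPH consumption was read at 340 nm over 10 min, and the slope (Vmax) was taken.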

Sequence of Fatty acid synthase (P49327 whole entry): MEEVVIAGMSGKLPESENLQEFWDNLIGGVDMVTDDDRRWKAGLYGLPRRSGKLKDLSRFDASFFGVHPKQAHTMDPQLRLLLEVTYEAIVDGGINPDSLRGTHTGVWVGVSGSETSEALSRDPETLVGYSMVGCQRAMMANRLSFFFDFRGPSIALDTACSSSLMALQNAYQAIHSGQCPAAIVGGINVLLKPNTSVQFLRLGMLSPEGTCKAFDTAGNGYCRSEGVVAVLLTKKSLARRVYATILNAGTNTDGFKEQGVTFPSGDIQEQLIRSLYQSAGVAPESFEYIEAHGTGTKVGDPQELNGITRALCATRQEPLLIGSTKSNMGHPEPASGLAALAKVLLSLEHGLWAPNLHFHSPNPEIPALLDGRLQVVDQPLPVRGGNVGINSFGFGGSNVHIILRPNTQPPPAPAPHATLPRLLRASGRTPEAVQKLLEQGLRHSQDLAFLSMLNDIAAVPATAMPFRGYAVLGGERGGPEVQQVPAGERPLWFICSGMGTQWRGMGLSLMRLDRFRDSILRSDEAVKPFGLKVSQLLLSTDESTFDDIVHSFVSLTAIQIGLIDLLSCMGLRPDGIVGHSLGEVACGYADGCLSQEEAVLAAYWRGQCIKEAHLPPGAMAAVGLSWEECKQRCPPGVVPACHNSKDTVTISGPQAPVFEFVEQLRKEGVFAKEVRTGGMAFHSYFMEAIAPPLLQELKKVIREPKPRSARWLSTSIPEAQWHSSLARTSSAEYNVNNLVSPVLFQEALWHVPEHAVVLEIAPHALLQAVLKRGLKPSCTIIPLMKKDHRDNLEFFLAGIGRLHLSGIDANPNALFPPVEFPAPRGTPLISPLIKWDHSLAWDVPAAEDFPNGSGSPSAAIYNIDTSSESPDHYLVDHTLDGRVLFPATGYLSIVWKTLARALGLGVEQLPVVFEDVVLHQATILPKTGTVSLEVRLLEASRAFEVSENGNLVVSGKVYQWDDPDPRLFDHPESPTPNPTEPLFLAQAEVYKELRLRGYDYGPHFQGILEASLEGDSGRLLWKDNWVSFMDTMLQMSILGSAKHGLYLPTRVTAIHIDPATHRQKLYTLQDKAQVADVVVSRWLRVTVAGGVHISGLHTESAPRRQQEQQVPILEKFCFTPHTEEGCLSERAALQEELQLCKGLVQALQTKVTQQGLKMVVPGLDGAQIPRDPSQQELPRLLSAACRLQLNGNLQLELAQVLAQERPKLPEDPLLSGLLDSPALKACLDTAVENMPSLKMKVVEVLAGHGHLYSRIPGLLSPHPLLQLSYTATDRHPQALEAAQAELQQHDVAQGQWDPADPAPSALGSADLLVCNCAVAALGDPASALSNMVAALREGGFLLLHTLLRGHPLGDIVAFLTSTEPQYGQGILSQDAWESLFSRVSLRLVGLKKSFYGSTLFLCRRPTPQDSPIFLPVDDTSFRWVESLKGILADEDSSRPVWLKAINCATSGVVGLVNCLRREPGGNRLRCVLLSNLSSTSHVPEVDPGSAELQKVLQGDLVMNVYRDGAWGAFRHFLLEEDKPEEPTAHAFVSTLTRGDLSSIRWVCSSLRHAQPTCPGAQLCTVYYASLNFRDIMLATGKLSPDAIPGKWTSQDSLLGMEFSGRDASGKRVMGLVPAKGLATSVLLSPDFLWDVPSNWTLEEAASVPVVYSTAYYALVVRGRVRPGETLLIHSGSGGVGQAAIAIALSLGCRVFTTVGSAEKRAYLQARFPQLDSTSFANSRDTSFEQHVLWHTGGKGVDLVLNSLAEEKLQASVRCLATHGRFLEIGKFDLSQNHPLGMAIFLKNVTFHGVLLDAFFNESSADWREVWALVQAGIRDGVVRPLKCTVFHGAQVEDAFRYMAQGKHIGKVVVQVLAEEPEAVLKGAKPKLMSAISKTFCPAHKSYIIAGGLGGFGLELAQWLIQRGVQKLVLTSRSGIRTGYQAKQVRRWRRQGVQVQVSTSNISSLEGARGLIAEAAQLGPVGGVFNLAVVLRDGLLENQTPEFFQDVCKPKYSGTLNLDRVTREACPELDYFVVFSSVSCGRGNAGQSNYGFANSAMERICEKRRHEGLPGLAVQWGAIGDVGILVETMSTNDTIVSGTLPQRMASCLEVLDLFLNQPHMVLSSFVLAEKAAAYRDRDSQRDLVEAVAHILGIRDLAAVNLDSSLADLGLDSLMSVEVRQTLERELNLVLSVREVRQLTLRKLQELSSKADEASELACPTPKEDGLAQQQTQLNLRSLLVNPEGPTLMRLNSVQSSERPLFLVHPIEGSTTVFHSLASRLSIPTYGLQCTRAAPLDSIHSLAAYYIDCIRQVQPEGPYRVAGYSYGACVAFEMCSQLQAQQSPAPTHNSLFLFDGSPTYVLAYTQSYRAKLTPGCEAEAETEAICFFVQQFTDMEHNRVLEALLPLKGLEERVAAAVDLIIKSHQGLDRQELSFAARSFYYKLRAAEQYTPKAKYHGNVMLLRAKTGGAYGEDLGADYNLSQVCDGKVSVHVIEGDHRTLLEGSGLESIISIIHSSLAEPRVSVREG

SMILES	IC50
CC(=O)N[C@H]1CC[C@@H](C(=O)N(C)c2ccc(-c3ccccc3)cc2)C1	480 nM
CC(C)C(=O)N[C@H]1CC[C@@H](C(=O)N(C)c2ccc(-c3ccccc3)cc2)C1	420 nM
CCNC(=O)N[C@H]1CC[C@@H](C(=O)N(C)c2ccc(-c3ccccc3)cc2)C1	1500 nM
CCC(=O)N[C@H]1CC[C@@H](C(=O)N(C)c2ccc(-c3ccccc3)cc2)C1	300 nM
CN(C)CCCCCC(=O)N[C@H]1CC[C@@H](C(=O)N(C)c2ccc(-c3ccccc3)cc2)C1	2000 nM
CC(=O)N[C@@H]1CC[C@H](C(=O)N(C)c2ccc(-c3ccccc3)cc2)C1	> 10000 nM
CCC(=O)N[C@H]1CC[C@@H](C(=O)N(C)c2ccc(-c3nc4ccccc4[nH]3)cc2)C1	190 nM
CCC(=O)N[C@H]1CC[C@@H](C(=O)N(C)c2ccc(-c3nc4ccccc4n3C)cc2)C1	310 nM
CCC(=O)N[C@H]1CC[C@@H](C(=O)N(C)c2ccc(-c3cn4ccccc4n3)cc2)C1	290 nM
CC(=O)N[C@H]1CC[C@@H](C(=O)N(C)c2ccc(-c3nc4ccccc4[nH]3)cc2)C1	1300 nM
CC(C)C(=O)N[C@H]1CC[C@@H](C(=O)N(C)c2ccc(-c3nc4ccccc4[nH]3)cc2)C1	1500 nM
CCNC(=O)N[C@H]1CC[C@@H](C(=O)N(C)c2ccc(-c3nc4ccccc4[nH]3)cc2)C1	400 nM
